Measurements from ChEMBL document CHEMBL1221214, “Cytosporone B is an agonist for nuclear orphan receptor Nur77” (Nat Chem Biol, 2008).
≈ marks a conversion by molar mass, not a printed value. Calls of active or inactive are those of the source. The calls are words filed in the database; no cut-off is given here.

Columns and labels:
[1] = biological target: T1, Nuclear receptor subfamily 4immunitygroup A member 1 (Homo sapiens, UniProt P22736); test: Binding affinity to Nur77 receptor expressed in human BGC823 cells; format: cell-based, BGC-823
[2] = biological target: T1, Nuclear receptor subfamily 4immunitygroup A member 1; test: Agonist activity at nuclear orphan receptor Nur77 in human BGC823 cells bearing beta-galactosidase expression vector assessed as transcriptional activation of thyroid receptor reporter gene after 12 hrs by luciferase assay; format: functional, cell-based; conditions: BGC-823
[3] = biological target: T1, Nuclear receptor subfamily 4immunitygroup A member 1; test: Binding affinity to nuclear orphan receptor Nur77-ligand binding domain at 5 Um by fluorescence quenching analysis
[4] = biological target: T1, Nuclear receptor subfamily 4immunitygroup A member 1; test: Agonist activity at nuclear orphan receptor Nur77 expressed in human BGC823 cells co-transfected with fused GAL4-Nur77 assessed as transactivation after 12 hrs by luciferase reporter gene assay; format: functional, cell-based, BGC-823
[5] = biological target: T1, Nuclear receptor subfamily 4immunitygroup A member 1; test: Agonist activity at nuclear orphan receptor Nur77 expressed in human BGC823 cells co-transfected with fused GAL4-DBD assessed as transactivation after 12 hrs by luciferase reporter gene assay; format: functional, cell-based; conditions: BGC-823
[6] = biological target: T1, Nuclear receptor subfamily 4immunitygroup A member 1; test: Agonist activity at nuclear orphan receptor Nur77 expressed in human BGC823 cells co-transfected with fused GAL4-Y453A assessed as transactivation after 12 hrs by luciferase reporter gene assay; format: functional, cell-based; conditions: BGC-823
Mus musculus [7] = test: Increase in blood glucose level in wild-type mouse C57BL/6 at 50 mg/kg, ip within 30 mins; format: functional; conditions: route intraperitoneal
Summary of the method: (§1)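 C57BL/6 mice (wild-type or Nr4a1-/-, six weeks old) fasted 16 h with water, then given 50 mg kg-1 intraperitoneally. DMSO (50 μl) or injection without vehicle served as controls. Tail-vein blood glucose was read by glucometer at 15, 30, 60, 90, 120, 180 and 300 min. Means ± s.e.m.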

Mus musculus [8] = test: Increase in blood glucose level in Nr4a1 deficient mouse C57BL/6 at 50 mg/kg, ip within 30 mins; format: functional; conditions: route intraperitoneal; summary of the method: as §1
[9] = biological target: Nuclear receptor subfamily 4 group A member 1 (Mus musculus) (UniProt P12813); test: Agonist activity at Nur77 in wild-type mouse C57BL/6 assessed as glucose-6-phosphatase mRNA at 50 mg/kg, ip within 30 mins by real-time PCR analysis relative to control; format: functional, organism-based; parameters: dose 50 mg/kg
[10] = biological target: Nuclear receptor subfamily 4 group A member 1 (Mus musculus) (UniProt P12813); test: Agonist activity at Nur77 in wild-type mouse C57BL/6 assessed as fructose-1,6-bisphosphatase mRNA at 50 mg/kg, ip within 30 mins by real-time PCR analysis relative to control; format: functional, organism-based; parameters: dose 50 mg/kg
[11] = biological target: Nuclear receptor subfamily 4 group A member 1 (Mus musculus) (UniProt P12813); test: Agonist activity at Nur77 in wild-type mouse C57BL/6 assessed as phosphofructokinase mRNA at 50 mg/kg, ip within 30 to 300 mins by real-time PCR analysis; format: functional, organism-based; parameters: dose 50 mg/kg
[12] = biological target: Nuclear receptor subfamily 4 group A member 1 (Mus musculus) (UniProt P12813); test: Agonist activity at Nur77 in wild-type mouse C57BL/6 assessed as hexokinase mRNA at 50 mg/kg, ip after 300 mins by real-time PCR analysis; format: functional, organism-based; parameters: dose 50 mg/kg
[13] = biological target: Nuclear receptor subfamily 4 group A member 1 (Mus musculus) (UniProt P12813); test: Agonist activity at Nur77 in insulin treated mouse C57BL/6 assessed as fructose-1,6-bisphosphatase mRNA after 60 mins by real-time PCR relative to control; format: functional
BGC-823 [14] = test: Induction of Nur77 mediated apoptosis in human BGC823 cells assessed as nuclear DNA condensation by flow cytometry assay; format: functional, cell-based
BGC-823 [15] = test: Induction of mitochondrial translocation of Nur77 from nucleus in human BGC823 cells transfected with GFP-Nur77 at 5 ug/ml after 12 hrs using immunostained with anti-Hsp60 by confocal microscopy; format: functional, cell-based
Summary of the method: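 BGC-823 cells transfected with GFP-Nur77, treated at 5 μg ml-1 for 12 h, immunostained with anti-Hsp60 and Texas Red secondary antibody, and imaged by confocal microscopy for mitochondrial localization.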

HepG2 = test: Antiproliferative activity against human HepG2 cells assessed as number of viable cells after 72 hrs by MTT assay; format: functional, cell-based
Mus musculus [16] = species on record: Mus musculus; test: Antiproliferative activity against mouse ME-Hep4 cells assessed as number of viable cells after 72 hrs by MTT assay; format: functional, cell-based
[17] = system: Mycobacterium tuberculosis; test: Antimicrobial activity against Mycobacterium tuberculosis; format: functional, organism-based
Staphylococcus aureus = test: Antimicrobial activity against Staphylococcus aureus; format: functional, organism-based
BGC-823 [18] = test: Antitumor activity against human BGC823 cells expressing Nur77-WT xenografted in athymic nude mouse BALB/c assessed as tumor weight 13 mg/kg, ip twice a week after 4 weeks; format: functional, organism-based; parameters: dose 13 mg/kg
Summary of the method: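 BALB/c athymic nude mice (~16 g, 4 weeks old, 28 °C, sterile housing) inoculated subcutaneously with 0.05 ml BGC-823 cell suspension (wild-type, si-Nur77 or si-Ctrl sublines; 2.5×10^10 l-1), n = 6; after 1 week, Csn-B 13 mg kg-1 ip twice weekly or DMSO; tumors weighed at 4 weeks; means ± s.d., two-tailed t-test.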

[19] = biological target: T1, Nuclear receptor subfamily 4immunitygroup A member 1; test: Agonist activity at nuclear orphan receptor Nur77 expressed in human BGC823 cells co-transfected with pLuc-3500 containing Nr4a1 promoter assessed as transcriptional activity; format: functional, cell-based; conditions: BGC-823
[20] = biological target: T1, Nuclear receptor subfamily 4immunitygroup A member 1; test: Agonist activity at nuclear orphan receptor Nur77 expressed in human BGC823 cells co-transfected with pLuc-500 containing Nr4a1 promoter assessed as transcriptional activity; format: functional, cell-based; conditions: BGC-823
[21] = biological target: T1, Nuclear receptor subfamily 4immunitygroup A member 1; test: Induction of Nur77-SRC1 interaction in human 293T cells by GST-pull-down assay; format: cell-based
Summary of the method: (§2)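 293T cells transfected with Flag-SRC-1, -2 or -3 and treated at 10⁻⁶ M for 3 h. Lysates were incubated with GST-Nur77 or GST alone, and bound SRC was detected by pull-down against input levels.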

[22] = biological target: T1, Nuclear receptor subfamily 4immunitygroup A member 1; test: Induction of Nur77-SRC2 interaction in HEK293T cells by GST-pull-down assay; format: cell-based; conditions: HEK-293T; summary of the method: as §2
BGC-823 [23] = test: Induction of SRC2 recruitment to NurRE in human BGC823 cells after 12 hrs by luciferase/beta-galactosidase reporter assay; format: functional, cell-based
Summary of the method: (§3)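 BGC-823 cells cotransfected with or without SRC-1, SRC-2 or SRC-3, plus NurRE-luciferase reporter and β-galactosidase, then treated for 12 h at a range of concentrations. Fold induction is each luciferase activity relative to non-SRC transfection at the same concentration.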

BGC-823 [24] = test: Induction of SRC3 recruitment to NurRE in human BGC823 cells after 12 hrs by luciferase/beta-galactosidase reporter assay; format: functional, cell-based; summary of the method: as §3
[25] = biological target: T1, Nuclear receptor subfamily 4immunitygroup A member 1; test: Induction of SRC1-enhanced Nur77 transactivational activity in human BGC823 cells after 12 hrs by luciferase/beta-galactosidase reporter assay; format: cell-based; conditions: BGC-823; summary of the method: as §3
[26] = biological target: T1, Nuclear receptor subfamily 4immunitygroup A member 1; test: Agonist activity at Nur77 expressed in human gastric cancer BGC823 assessed as transactivation in presence of siRNA against Nur77; format: functional; conditions: Stomach
[27] = biological target: Nuclear receptor subfamily 4 group A member 1 (Mus musculus) (UniProt P12813); test: Agonist activity at Nur77 in Nr4A1 deficient mouse assessed as transcriptional activation of luciferase reporter gene relative to control; format: functional
[28] = biological target: T1, Nuclear receptor subfamily 4immunitygroup A member 1; test: Agonist activity at Nur77 expressed in human BGC823 cells assessed as Nr4a1mRNA expression by real-time PCR; format: functional, cell-based; conditions: BGC-823
[29] = biological target: Nuclear receptor subfamily 4 group A member 1 (Mus musculus) (UniProt P12813); test: Agonist activity at Nur77 in Nr4a1-/- mouse transfected withGAL4-Y453A assessed as transcriptional activation of luciferase reporter gene
BGC-823 [30] = test: Antitumor activity against human BGC823 cells expressing Nur77-WT xenografted in athymic nude mouse BALB/c assessed as increase in apoptotic cells by TUNEL assay

T1 sequence (P22736 whole entry): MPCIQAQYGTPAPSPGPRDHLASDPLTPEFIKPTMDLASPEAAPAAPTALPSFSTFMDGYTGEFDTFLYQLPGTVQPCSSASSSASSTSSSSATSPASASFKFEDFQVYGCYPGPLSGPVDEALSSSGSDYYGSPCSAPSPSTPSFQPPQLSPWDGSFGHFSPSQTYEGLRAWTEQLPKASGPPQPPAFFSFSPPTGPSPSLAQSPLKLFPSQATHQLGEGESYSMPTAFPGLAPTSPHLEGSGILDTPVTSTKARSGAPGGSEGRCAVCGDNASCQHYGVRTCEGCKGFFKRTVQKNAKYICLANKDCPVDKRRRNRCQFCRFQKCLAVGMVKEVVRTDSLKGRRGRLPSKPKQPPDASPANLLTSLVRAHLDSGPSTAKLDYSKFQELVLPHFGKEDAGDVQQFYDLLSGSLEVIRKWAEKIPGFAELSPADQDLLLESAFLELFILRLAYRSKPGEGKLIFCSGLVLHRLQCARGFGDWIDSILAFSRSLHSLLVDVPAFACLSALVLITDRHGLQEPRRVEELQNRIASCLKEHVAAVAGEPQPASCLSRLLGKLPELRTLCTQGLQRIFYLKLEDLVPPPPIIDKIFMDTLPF
Nuclear receptor subfamily 4 group A member 1 (Mus musculus), sequence (P12813 whole entry, the tested form may be a part): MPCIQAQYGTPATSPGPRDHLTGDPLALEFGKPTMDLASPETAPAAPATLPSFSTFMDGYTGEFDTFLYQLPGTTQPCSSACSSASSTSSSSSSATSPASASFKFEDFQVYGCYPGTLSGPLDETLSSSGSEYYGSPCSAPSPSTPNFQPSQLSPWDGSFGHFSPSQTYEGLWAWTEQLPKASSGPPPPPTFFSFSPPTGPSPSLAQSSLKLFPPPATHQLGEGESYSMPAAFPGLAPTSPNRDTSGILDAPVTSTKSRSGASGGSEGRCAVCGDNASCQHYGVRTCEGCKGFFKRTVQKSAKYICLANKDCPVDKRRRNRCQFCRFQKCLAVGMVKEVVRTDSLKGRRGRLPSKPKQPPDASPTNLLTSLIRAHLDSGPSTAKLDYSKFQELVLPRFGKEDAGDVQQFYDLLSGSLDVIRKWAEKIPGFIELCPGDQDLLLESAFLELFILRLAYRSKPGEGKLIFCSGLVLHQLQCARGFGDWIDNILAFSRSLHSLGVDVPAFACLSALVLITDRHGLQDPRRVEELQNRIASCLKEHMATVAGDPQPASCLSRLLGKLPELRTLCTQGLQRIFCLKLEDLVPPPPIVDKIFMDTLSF

SMILES: CCCCCCCC(=O)c1c(O)cc(O)cc1CC(=O)OCC [CYTOSPORONE B]
- Kd [1]: 740 nM
- Activity [2]: inactive
- Activity [3]: Active
- EC50 [4]: 0.278 nM
- Activity [5]: inactive
- Activity [6]: inactive
- Activity (Mus musculus [7]): 11.4 mM
- Activity (Mus musculus [8]): 5.8 mM
- Activity [9]: Active
- fold change (FC) [10]: 3
- Activity [11]: inactive
- Activity [12]: inactive
- fold change (FC) [13]: 3.05
- Activity (BGC-823 [14]): Active
- Activity (BGC-823 [15]): Active
- Activity (HepG2): Active
- inhibition (Mus musculus [16]): Active
- IC50 [17]: 250 µg/mL (≈ 775 µM)
- IC50 (Staphylococcus aureus): 12.5 µg/mL (≈ 38.8 µM)
- Activity (BGC-823 [18]): Active
- Activity [19]: Active
- Activity [20]: inactive
- Activity [21]: Active
- Activity [22]: Active
- Activity (BGC-823 [23]): Active
- Activity (BGC-823 [24]): inactive
- Activity [25]: Dose-dependent effect
- Activity [26]: inactive
- Activity [27]: inactive
- Activity [28]: Active
- Activity [29]: Active
- Activity (BGC-823 [30]): Active
